Measurements from different studies.
Each line is one published result; the experiments were not run side by side.
Mode: inhibitor
ACHE: Acetylcholinesterase (ACHE, Homo sapiens, UniProt P22303)
APOBEC3G: DNA dC->dU-editing enzyme APOBEC-3G (APOBEC3G, Homo sapiens, UniProt Q9HC16)
DPP4: Dipeptidyl peptidase 4 (DPP4, Homo sapiens, UniProt P27487)
CDK9 with cyclin T1: Cyclin-dependent kinase 9, with cyclin T1 (CDK9, Homo sapiens, UniProt P50750)

C=CCn1c2cc(OC(=O)CCCCN3CCN(Cc4cccc(C)c4)CC3)ccc2c2ccnc(C)c21
IC50 (ACHE; enzyme activity, Ellman): 0.0358 µM

CSCC[C@H](NC(=O)[C@H](Cc1c[nH]cn1)NC(=O)[C@H](Cc1c[nH]cn1)NC(=O)[C@@H](N)CCCCN)C(=O)N[C@@H](Cc1ccc(O)cc1)C(=O)N[C@H](C(=O)N[C@@H](CO)C(=O)NCC(=O)N[C@@H](CCCCN)C(=O)N[C@@H](C)C(=O)N[C@@H](CCCNC(=N)N)C(=O)NCC(=O)N[C@@H](Cc1c[nH]c2ccccc12)C(=O)N[C@@H](Cc1ccccc1)C(=O)O)C(C)C
IC50 (APOBEC3G; enzyme activity; pH 7.4): 80 µM

C[C@H]1CN(c2n[nH]c3nc(N[C@H]4CC[C@H](NS(=O)(=O)CCC(F)(F)F)CC4)ncc23)CCO1
IC50 (Cyclin-dependent kinase 9 (CDK9, Homo sapiens, UniProt P50750); cell-free assay, chemoproteomics; lysate): > 20 µM

CC(C)[C@H](N)C(=O)N1CCC[C@H]1C(=O)N[C@H](C(=O)N1CCC[C@H]1C(=O)N[C@H](C(=O)O)C(C)C)C(C)C
IC50 (DPP4; enzyme activity, absorbance; pH 8): 59.1 µM

COc1c(-c2ccccc2)oc2c(ccc3occc32)c1=O
IC50 (CDK9 with cyclin T1; enzyme activity, ADP detection): > 100 µM

CC[C@H]1NC(=O)[C@@H]2CSC(=N2)[C@@H](Cc2ccccc2)N(C)C(=O)[C@@H]2CCCN2C(=O)[C@H](C(C)C)N(C)C(=O)[C@H](Cc2ccccc2)OC(=O)[C@H](C)[C@@H](C)NC(=O)[C@@H]([C@@H](C)O)NC(=O)[C@@H](CC(C)C)N(C)C(=O)[C@@H]2CSC1=N2
IC50 (DPP4; enzyme activity): 347 µM

CC[C@H](C)[C@H](N)C(=O)N[C@@H](Cc1c[nH]cn1)C(=O)N[C@@H](CC(C)C)C(=O)N[C@@H](Cc1ccc(O)cc1)C(=O)N[C@@H](Cc1ccc(O)cc1)C(=O)N[C@@H](Cc1ccccc1)C(=O)N[C@@H](CC(=O)O)C(=O)O
IC50 (APOBEC3G; enzyme activity; pH 7.4): 110 µM

COc1c(-c2ccc3c(c2)OCO3)oc2c(ccc3occc32)c1=O
IC50 (CDK9 with cyclin T1; enzyme activity, ADP detection): 38.4 µM

CC[C@H](C)[C@H](NC(=O)[C@@H]1CCCN1C(=O)[C@@H](NC(=O)[C@@H]1CCCN1C(=O)[C@@H](N)C(C)C)C(C)C)C(=O)O
IC50 (DPP4; enzyme activity, absorbance; pH 8): 103 µM

CC(C)C[C@@H]1C(=O)N[C@H]([C@@H](C)O)C(=O)N[C@H](C)[C@@H](C)C(=O)O[C@@H](Cc2ccccc2)C(=O)N(C)[C@@H](C(C)C)C(=O)N2CCC[C@H]2C(=O)N(C)[C@H](Cc2ccccc2)C2=N[C@@H](CS2)C(=O)N[C@H](C)C2=N[C@@H](CS2)C(=O)N1C
IC50 (DPP4; enzyme activity): 164 µM

CC[C@H](C)[C@H](N)C(=O)N1CCC[C@H]1C(=O)N[C@H](C(=O)N1CCC[C@H]1C(=O)N[C@H](C(=O)O)[C@@H](C)CC)C(C)C
IC50 (DPP4; enzyme activity, absorbance; pH 8): 57 µM

Cc1cc(C)nc(Nc2ncc(C(=O)NCCc3c(C)[nH]c4ccccc34)cn2)c1
IC50 (Cytochrome P450 2C8 (CYP2C8, Homo sapiens, UniProt P10632); enzyme activity; human, liver microsomes): 4 µM

CC(C)[C@H](N)C(=O)N1CCC[C@H]1C(=O)N[C@H](C(=O)N1CCC[C@H]1C(=O)N[C@@H](CCC(N)=O)C(=O)O)C(C)C
IC50 (DPP4; enzyme activity, absorbance; pH 8): 112 µM

C=CCn1c2cc(OC(=O)CCCCN3CCN(Cc4ccccc4F)CC3)ccc2c2ccnc(C)c21
IC50 (ACHE; enzyme activity, Ellman): 0.15 µM
